ChEMBL document CHEMBL1121388, “Analgesic narcotic antagonists. 2. 8-Alkymorphinan-6-ones” (J Med Chem, 1980)
Active and inactive are the calls of the source. The rule behind the calls is not given here.

What was measured:
Mus musculus = test: The effective dose was measured by using mouse writhing assay after the compound administered subcutaneously.; type: functional; settings: sc
In short: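 Analgesia in the mouse writhing test induced by acetic acid, with compound given subcutaneously. Salts were dissolved in distilled H₂O; free bases were dissolved by dropwise 1 N HCl and then diluted.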

Rattus norvegicus [1] = test: The Effective dose was measured by using rat tail flick assay after the compound administered intraperitoneally at a dose of 7.7 umol/kg; IA means inactive at the given dose; type: functional, organism-based
Rattus norvegicus [2] = test: The %change in weight from day 0 to day 2 after administering the compound at dose of 80 (mg/kg)/day in rat; type: functional
In short: (§1)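 Rat physical dependence liability study: drug infused at the stated mg/kg/day for 6 days, with saline-infused controls for 6 days. Body weight was recorded daily and expressed as % change from day 0 on days 1–4. Groups of 4–6 rats; values are means ±.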

Rattus norvegicus [3] = test: The %change in weight from day 0 to day 4 after administering the compound at dose of 40 (mg/kg)/day in rat; type: functional; in short: as §1
Rattus norvegicus [4] = test: The %change in weight from day 0 to day 3 after administering the compound at dose of 40 (mg/kg)/day in rat; type: functional; in short: as §1
Rattus norvegicus [5] = test: The %change in weight from day 0 to day 2 after administering the compound at dose of 40 (mg/kg)/day in rat; type: functional; in short: as §1
Rattus norvegicus [6] = test: The %change in weight from day 0 to day1 after administering the compound at dose of 40 (mg/kg)/day in rat; type: functional; in short: as §1
Rattus norvegicus [7] = test: The %change in weight from day 0 to day1 after administering the compound at dose of 80 (mg/kg)/day in rat; type: functional; in short: as §1
Rattus norvegicus [8] = test: The %change in weight from day 0 to day 4 after administering the compound at dose of 80 (mg/kg)/day in rat; type: functional; in short: as §1
Rattus norvegicus [9] = test: The %change in weight from day 0 to day 3 after administering the compound at dose of 80 (mg/kg)/day in rat; type: functional; in short: as §1
Rattus norvegicus [10] = test: The Effective dose was measured by using rat tail flick assay after the compound administered subcutaneously; lethal at the given dose; type: organism-based; settings: in vivo, sc
In short: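 Agonist activity in the rat heat-stimulus tail-flick test. Drug was given subcutaneously and rats were tested 20 min after dosing. Salts were dissolved in distilled H₂O; free bases were dissolved with dropwise 1 N HCl and then diluted. ED₅₀ or inactivity/lethality recorded at the dose indicated.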

Row | SMILES | ED50 (Mus musculus) [µmol/kg] | ED50 (Rattus norvegicus [1]) | Change (Rattus norvegicus [2]) [%] | Change (Rattus norvegicus [3]) [%] | Change (Rattus norvegicus [4]) [%] | Change (Rattus norvegicus [5]) [%] | Change (Rattus norvegicus [6]) [%] | Change (Rattus norvegicus [7]) [%] | Change (Rattus norvegicus [8]) [%] | Change (Rattus norvegicus [9]) [%] | ED50 (Rattus norvegicus [10]) [µM/kg]
1 | CCC1CCCC23CCN(CC4CCC4)C(Cc4ccc(OC)cc42)[C@H]13 (some centres not stated) | > 25 | inactive | – | – | – | – | – | – | – | – | –
2 | C[C@H]1CC(=O)CC23CCN(CC4CCC4)C(Cc4ccc(O)cc42)[C@H]13.O=C(O)C(O)C(O)C(=O)O (some centres not stated) | – | – | 3.1 | 9.6 | 6.1 | 2 | 1.2 | 1.7 | 9.5 | 5.3 | –
3 | COc1ccc2c(c1)C13CCN(C)C(C2)[C@H]1[C@H](C)CC(=O)C3 (some centres not stated) | 2.65 | – | – | – | – | – | – | – | – | – | 9
